How the values were obtained:
[1] = system: Rattus norvegicus; assay: In vivo ED40 is the raising diastolic blood pressure by 40 mm Hg in pithed rats. (postjunctional); format: functional; settings: Artery
Procedure, shortened: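 Pithed rats, compound given iv in cumulative doses. ED40 is the dose (μg/kg) raising diastolic blood pressure by 40 mmHg. Separate groups of rats (n = 4-6).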

[2] = molecular target: Adrenergic receptor alpha-1 (Rattus norvegicus) (UniProt P15823+P23944+P43140); assay: Agonism at alpha-1 adrenergic receptor, determined as the dose required to produce a two fold shift of the cirazoline on diastolic blood pressure.; format: functional, tissue-based; settings: Artery
[3] = system: Adrenergic receptor alpha-2 (Rattus norvegicus); assay: Agonism at alpha-2 adrenergic receptor, determined as dose required to produce a two fold shift of the cumulative dose-response curve to UK-14304 on the twitch response in rat vas deferens.
[4] = molecular target: T1, Adrenergic receptor alpha-2 (Rattus norvegicus, UniProt P22086+P19328+P22909); assay: Inhibition of saturable binding of [3H]idazoxan to alpha2-site in rat cerebral cortical membranes.; format: cell membranes, Membrane
T1 sequence (P22086 whole entry): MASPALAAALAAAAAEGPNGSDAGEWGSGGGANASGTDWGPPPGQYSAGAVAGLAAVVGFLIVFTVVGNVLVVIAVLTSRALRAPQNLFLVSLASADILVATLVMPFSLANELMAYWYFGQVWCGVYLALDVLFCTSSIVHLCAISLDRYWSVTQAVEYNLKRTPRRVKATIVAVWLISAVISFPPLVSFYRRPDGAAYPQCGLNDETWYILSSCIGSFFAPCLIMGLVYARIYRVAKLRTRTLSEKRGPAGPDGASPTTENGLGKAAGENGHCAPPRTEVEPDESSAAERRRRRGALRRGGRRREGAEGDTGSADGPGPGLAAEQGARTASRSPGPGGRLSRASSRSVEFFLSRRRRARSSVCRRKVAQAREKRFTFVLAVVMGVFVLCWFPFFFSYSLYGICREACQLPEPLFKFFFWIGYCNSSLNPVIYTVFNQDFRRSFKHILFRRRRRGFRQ
T1 sequence (P19328 whole entry): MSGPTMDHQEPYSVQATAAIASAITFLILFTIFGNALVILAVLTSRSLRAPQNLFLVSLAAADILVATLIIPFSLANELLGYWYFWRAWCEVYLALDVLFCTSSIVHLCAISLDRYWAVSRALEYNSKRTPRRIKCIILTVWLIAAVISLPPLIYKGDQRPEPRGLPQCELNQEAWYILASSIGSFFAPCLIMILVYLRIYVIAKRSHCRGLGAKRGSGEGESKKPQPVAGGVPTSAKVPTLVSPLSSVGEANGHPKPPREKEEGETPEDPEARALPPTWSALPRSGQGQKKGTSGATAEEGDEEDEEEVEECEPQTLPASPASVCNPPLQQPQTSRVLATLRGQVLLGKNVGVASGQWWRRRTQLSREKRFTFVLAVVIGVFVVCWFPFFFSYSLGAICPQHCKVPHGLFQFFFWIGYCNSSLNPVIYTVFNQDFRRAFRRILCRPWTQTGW
T1 sequence (P22909 whole entry): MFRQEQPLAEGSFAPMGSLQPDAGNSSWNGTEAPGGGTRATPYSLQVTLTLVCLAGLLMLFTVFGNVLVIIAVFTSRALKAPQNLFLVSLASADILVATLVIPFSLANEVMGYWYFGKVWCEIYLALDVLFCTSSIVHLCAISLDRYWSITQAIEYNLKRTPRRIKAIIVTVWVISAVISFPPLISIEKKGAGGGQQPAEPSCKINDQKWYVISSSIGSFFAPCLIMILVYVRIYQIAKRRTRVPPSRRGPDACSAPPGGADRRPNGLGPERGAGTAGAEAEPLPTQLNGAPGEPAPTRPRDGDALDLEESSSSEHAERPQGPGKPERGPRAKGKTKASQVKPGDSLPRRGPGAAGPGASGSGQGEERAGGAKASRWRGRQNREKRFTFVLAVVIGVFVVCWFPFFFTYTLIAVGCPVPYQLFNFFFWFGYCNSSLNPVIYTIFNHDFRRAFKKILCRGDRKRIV

[5] = system: Adrenergic receptor alpha-1 (Rattus norvegicus); assay: […] towards alpha-1 adrenergic receptor determined as the dose required to produce a two fold shift of the cirazoline on diastolic blood pressure (in vitro); settings: Artery
[6] = molecular target: Adrenergic receptor alpha-2 (Rattus norvegicus) (UniProt P22086+P19328+P22909); assay: Antagonist potency towards alpha-2 adrenergic receptor determined as the dose required to produce a two fold shift of the dose-response curve to UK-14304 on the twitch response of the vas deferens (in vitro);AG- agonist; format: functional, tissue-based; settings: filed as agonist
[7] = system: Rattus norvegicus; assay: In vivo antagonist dose producing two fold shift of cirazoline in pithed rats. (postjunctional); format: functional
Procedure, shortened: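 Pithed rats, separate groups (n = 4-6). Cirazoline cumulative dose-response on diastolic blood pressure (postjunctional α1) was recorded with and without antagonist given iv. The antagonist dose (μg/kg, iv) giving a twofold rightward shift of the cirazoline curve was reported as DR2.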

[8] = system: Rattus norvegicus; assay: In vivo antagonist dose producing two fold shift of UK-14,304 in pithed rats. (prejunctional)

Prejunctional agonist potency [3]: 0.02
Ki [4]: 1.87 nM
Prejunctional antagonist potency [6]: Agonist
Compound: c1ccc(CN2c3ccccc3CC2C2=NCCN2)cc1 (stereo not drawn)
ED40 [1]: 0.308 mg/kg
Postjunctional agonist potency [2]: 0
Postjunctional antagonist potency [5]: 120
DR2 [7]: 0.0543 mg/kg
DR2 [8]: 0.0087 mg/kg

From ChEMBL document CHEMBL1124112, “Indoline analogues of idazoxan: potent alpha 2-antagonists and alpha 1-agonists” (J Med Chem, 1988)
